# The source made the active and inactive calls. The rule behind the calls is not given here.
# What was measured:
# Tubulin (Sus scrofa) = Tubulin (Sus scrofa) (UniProt P02554+P02550); experiment: Inhibition of porcine tubulin polymerization assessed as inhibition of tubulin assembly Vmax rate at 10 uM by spectrophotometric analysis; format: protein assay
# How it was run: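 Tubulin polymerisation kit (>97% pure porcine tubulin, OD-based). Tubulin plus GTP at 37 °C with test agent at 10 μM final; 1% v/v ethanol as vehicle. A340 read every 30 s for 60 min at 37 °C. Fold change in Vmax calculated relative to vehicle; mean of three separate experiments.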
# MCF7 [1] = experiment: Antiproliferative activity against human MCF7 cells assessed as cell viability pre-incubated for 24 hrs with CO2 followed by compound addition after 72 hrs by MTT assay; format: functional, cell-based
# How it was run: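 MCF-7 grown in Eagle's MEM with 10% FBS, 2 mM L-glutamine, penicillin/streptomycin and 1% non-essential amino acids. Cells seeded at 2.5 x 10⁴ cells/mL, 24 h at 37 °C, then dosed from ethanol stocks over 1 nM–100 µM (vehicle 1% v/v ethanol) for 72 h. MTT at 1 mg/mL final, 2 h in the dark, DMSO solubilisation. Viability set against untreated controls; IC50 is the mean of three experiments in triplicate.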
# [2] = Antiproliferative activity against human NCI60 cells by SRB assay; format: functional
# How it was run: (§1)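 NCI panel of 56 cell lines (MCF-7 included), run after an initial single-dose 10 μM screen. Five-dose testing used a sulphorhodamine B protein-staining read-out. GI50 (50% growth inhibition) and LC50 (50% lethal concentration) were derived for each line, and a mean GI50 was taken across the panel.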
# MCF7 [3] = experiment: Antiproliferative activity against human MCF7 cells by SRB assay; format: functional; how it was run: as §1
# MCF7 [4] = experiment: Cytotoxicity against human MCF7 cells assessed as induction of cell death at 10 uM after 72 hrs by LDH assay; format: cell-based; conditions: mcf7, 72 h
# How it was run: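 Cell death in MCF-7 measured by LDH release. Seeding and dosing as for the MTT assay; after 72 h, lysis solution added to blank wells for 1 h to give 100% death. Supernatant mixed with substrate (INT to formazan) for 30 min at rt in the dark, then stopped and read at 490 nm. Percentage cell death reported at 10 μM; assays in triplicate.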
# Tubulin (Homo sapiens) = Tubulin (Homo sapiens) (UniProt P68371+Q9H4B7+P0DPH7+P68366+Q13509+Q71U36+P04350+Q3ZCM7+P07437+P68363+Q9BQE3+Q6PEY2+Q13885+Q9BVA1+Q9BUF5); experiment: Inhibition of tubulin polymerization in human MCF7 cells assessed as induction of microtubules bundles formation at 1 uM incubated for 16 hrs by FITC-DAPI staining based confocal microscopic analysis; format: cell-based
# MCF7 [5] = experiment: Inhibition of tubulin polymerization in human MCF7 cells assessed as loss of microtubules formation at 100 nM incubated for 16 hrs by FITC-DAPI staining based confocal microscopic analysis; format: functional, cell-based
# How it was run: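 MCF-7 seeded at 1×10^5 cells/ml on chamber glass slides and treated 16 h with paclitaxel (1 μM), test agent (100 nM) or vehicle (1% v/v ethanol). Fixed 20 min in 4% paraformaldehyde, permeabilised in 0.5% Triton X-100, blocked in 5% BSA. Stained with anti-α-tubulin–FITC (DM1A, 1:100, 2 h rt) and Alexa Fluor 488, DAPI counterstain. Imaged by confocal microscopy; three independent occasions.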
# MCF7 [6] = experiment: Binding affinity to beta-Tubulin in human MCF7 cells assessed as inhibition of protein-EBI adduct formation at Cys239 and Cys354 at 10 uM pre-incubated for 2 hrs followed by EBI addition after 1.5 hrs by Western blot analysis; format: cell-based
# How it was run: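 MCF-7 seeded at 5×10^4 cells/well and incubated overnight. Treated 2 h with test agent at 10 μM or with vehicle (0.1% v/v ethanol), then with N,N'-ethylene-bis(iodoacetamide) for a further 1.5 h. Cells washed in ice-cold PBS and lysed in Laemmli buffer. SDS-PAGE, PVDF transfer and β-tubulin immunoblot to detect the faster-migrating β-tubulin–EBI adduct. Three independent experiments.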
# [7] = Antiproliferative activity against human MDA-MB-321 cells assessed as cell viability after 72 hrs by MTT assay; format: functional, cell-based
# How it was run: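 MDA-MB-231 cells kept in DMEM with 10% FBS, 2 mM L-glutamine and penicillin/streptomycin. Seeded at 2.5 x 10⁴ cells/mL, 24 h at 37 °C, then exposed for 72 h to 1 nM–100 µM from ethanol stocks (1% v/v ethanol vehicle). MTT added at 1 mg/mL final for 2 h in the dark, DMSO solubilisation, absorbance read, viability relative to untreated controls.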
# [8] = Half life of the compound in pH 7.4 after 3 to 24 hrs by HPLC; format: physicochemical
# How it was run: (§2)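 10 mg compound was dissolved in 10 ml mobile phase as stock. 200 µL stock was diluted into 9.8 mL phosphate buffer (pH 4, 7.4 or 9, British Pharmacopeia 2010) and injected immediately. Samples were analysed at t=0, then every 3 h to 24 h, by reverse-phase C8 HPLC: acetonitrile:water 50:50, 1 ml/min, 254 nm detection. Half-life was derived from these runs.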
# MCF7 [9] = experiment: Induction of apoptosis in human MCF7 cells assessed as accumulation at sub-G0/G1 level at 50 nM after 72 hrs by propidium iodide staining based flow cytometric analysis (reference value: 4%); format: functional
# MCF7 [10] = experiment: Induction of cell cycle arrest in human MCF7 cells assessed as accumulation at G2/M phase at 50 nM after 48 hrs by propidium iodide staining based flow cytometric analysis (reference value: 25%); format: functional
# [11] = Toxicity in ip dosed athymic nude mouse; format: organism-based; conditions: in vivo
# [12] = Half life of the compound in pH 9 after 3 to 24 hrs by HPLC; format: physicochemical; how it was run: as §2
# [13] = Antitumor activity against human UACC62 cells xenografted in athymic nude mouse assessed as reduction in tumor cell growth at 37.5 mg/kg, ip by hollow fiber assay; format: functional; conditions: UACC-62, ip, read-out: TGI
# [14] = Half life of the compound in pH 4 after 3 to 24 hrs by HPLC; format: physicochemical; how it was run: as §2
# MCF7 [15] = experiment: Induction of cell cycle arrest in human MCF7 cells assessed as accumulation at G2/M phase at 50 nM after 24 hrs by propidium iodide staining based flow cytometric analysis (reference value: 25%); format: functional
# MCF7 [16] = experiment: Induction of apoptosis in human MCF7 cells assessed as accumulation at sub-G0/G1 level at 100 nM after 72 hrs by propidium iodide staining based flow cytometric analysis (reference value: 4%); format: functional
# Chain of Tubulin (Sus scrofa) (P02550 whole entry, looked up): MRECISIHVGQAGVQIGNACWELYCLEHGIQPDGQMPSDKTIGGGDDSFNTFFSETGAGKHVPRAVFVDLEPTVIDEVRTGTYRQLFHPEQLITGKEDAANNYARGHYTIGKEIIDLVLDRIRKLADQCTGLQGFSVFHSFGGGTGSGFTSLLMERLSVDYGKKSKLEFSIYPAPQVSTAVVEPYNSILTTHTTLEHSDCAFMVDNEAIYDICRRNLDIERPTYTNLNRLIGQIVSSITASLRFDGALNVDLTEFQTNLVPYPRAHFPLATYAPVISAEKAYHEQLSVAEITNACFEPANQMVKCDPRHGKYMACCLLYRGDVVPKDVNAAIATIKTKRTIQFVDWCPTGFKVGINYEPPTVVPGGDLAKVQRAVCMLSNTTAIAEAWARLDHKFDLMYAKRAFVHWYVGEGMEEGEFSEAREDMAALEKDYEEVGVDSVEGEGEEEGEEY
# Chain of Tubulin (Sus scrofa) (P02554 whole entry, looked up): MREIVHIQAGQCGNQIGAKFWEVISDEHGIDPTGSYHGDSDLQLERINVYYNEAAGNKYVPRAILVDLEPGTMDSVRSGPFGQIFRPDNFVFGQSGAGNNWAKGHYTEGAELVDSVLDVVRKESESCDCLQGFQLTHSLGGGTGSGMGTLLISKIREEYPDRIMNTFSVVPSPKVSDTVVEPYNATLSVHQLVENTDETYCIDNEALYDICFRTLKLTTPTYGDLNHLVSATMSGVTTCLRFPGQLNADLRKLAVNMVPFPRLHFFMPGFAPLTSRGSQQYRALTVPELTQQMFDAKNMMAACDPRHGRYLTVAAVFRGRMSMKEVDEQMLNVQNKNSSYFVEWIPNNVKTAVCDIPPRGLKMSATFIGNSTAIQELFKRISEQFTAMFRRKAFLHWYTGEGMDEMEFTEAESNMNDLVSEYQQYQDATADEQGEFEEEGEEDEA
SMILES,fold change (FC) (Tubulin (Sus scrofa)),IC50 (MCF7 [1]) [nM],GI50 [2] [nM],GI50 (MCF7 [3]) [nM],Activity (MCF7 [4]) [%],inhibition (Tubulin (Homo sapiens)),inhibition (MCF7 [5]),Activity (MCF7 [6]),IC50 [7] [nM],half-life [8] [h],Activity (MCF7 [9]) [%],Activity (MCF7 [10]) [%],MTD [11] [mg/kg],half-life [12] [h],inhibition in vivo at 37.5 mg/kg [13] [%],half-life [14] [h],Activity (MCF7 [15]) [%],Activity (MCF7 [16]) [%]
COc1ccc([C@@H]2[C@H](Oc3ccccc3)C(=O)N2c2cc(OC)c(OC)c(OC)c2)cc1O (relative stereo),1.1,383,1450,360,2.8,–,–,–,–,–,–,–,–,–,–,–,–,–
CC(=O)O[C@H]1C(=O)[C@@]2(C)[C@H]([C@H](OC(=O)c3ccccc3)[C@]3(O)C[C@H](OC(=O)[C@H](O)[C@@H](NC(=O)c4ccccc4)c4ccccc4)C(C)=C1C3(C)C)[C@]1(OC(C)=O)CO[C@@H]1C[C@@H]2O,–,–,–,–,–,Active,–,–,–,–,–,–,–,–,–,–,–,–
COc1ccc(/C=C\c2cc(OC)c(OC)c(OC)c2)cc1O [COMBRETASTATIN A4],6,3.9,–,–,5.5,–,Active,Active,–,–,–,–,–,–,–,–,–,–
COc1ccc([C@@H]2[C@@H](Oc3ccccc3)C(=O)N2c2cc(OC)c(OC)c(OC)c2)cc1N (relative stereo),1.8,13,22.4,< 10,10.2,–,Active,Active,15,> 24,35,73,100,18,50,18,57,–
COc1ccc([C@@H]2[C@@H](Oc3ccccc3)C(=O)N2c2cc(OC)c(OC)c(OC)c2)cc1O (relative stereo),3.2,38,–,–,29,–,–,–,–,8,–,–,–,11,–,12,–,34

# From ChEMBL document CHEMBL3758073, “Synthesis and Biochemical Evaluation of 3-Phenoxy-1,4-diarylazetidin-2-ones as Tubulin-Targeting Antitumor Agents” (J Med Chem, 2016)
